From PubChem
Most compounds without a hit are left out; they make up all but 3.8% or so of the library.
Kir21 block = inhibitors of mouse Kir2.1 inward-rectifier potassium channel. Inward rectifier potassium channel 2 (Mus musculus), P35561. HEK293-Kir2.1, FluxOR thallium flux fluorescence; stronger effect = lower value. B-score at 10 µM. 310,000 compounds, 0.85% hits. AID 1672, 2009;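 active means fluorescence ratio B-score at or below minus 3 SD of library scores, with starting-brightness B-score within 2 SD, cut at about -4.2 in these data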;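 further: channel flux triggered by added potassium and thallium sulfate stimulus; B-score of peak minus minimum fluorescence over baseline after thallium stimulus; more negative B-score means stronger Kir2.1 block with less thallium influx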
Target sequence (P35561 whole entry, looked up): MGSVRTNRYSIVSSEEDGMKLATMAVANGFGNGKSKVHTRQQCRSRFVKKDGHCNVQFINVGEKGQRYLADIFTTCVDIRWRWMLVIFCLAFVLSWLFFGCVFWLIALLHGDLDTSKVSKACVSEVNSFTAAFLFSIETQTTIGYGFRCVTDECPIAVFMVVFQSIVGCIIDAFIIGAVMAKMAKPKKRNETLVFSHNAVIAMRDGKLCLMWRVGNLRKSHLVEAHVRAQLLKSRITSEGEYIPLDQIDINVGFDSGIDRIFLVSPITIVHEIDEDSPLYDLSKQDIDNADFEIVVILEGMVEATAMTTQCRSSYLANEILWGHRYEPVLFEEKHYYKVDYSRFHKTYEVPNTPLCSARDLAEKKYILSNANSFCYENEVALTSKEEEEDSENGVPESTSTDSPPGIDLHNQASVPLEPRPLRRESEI
hERG protect = hERG rescue from dofetilide block, primary screen, cell-based, CHO-hERG, FluxOR thallium flux, dofetilide IC70. dofetilide IC70 present. activation (rescue from dofetilide block), less the hit threshold, % at 10 µM. 310,000 compounds, 0.51% hits;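 active means activation above the mean of controls blocked by dofetilide plus 5 SD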;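 further: thallium influx through hERG after potassium depolarization seen as dye fluorescence rise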
KCNQ1 pot = potentiators or activators of KCNQ1 channel, primary screen, cell-based, thallium flux, high-throughput. Potassium voltage-gated channel subfamily KQT member 1 (Homo sapiens), P51787. CHO-K1 KCNQ1, thallium flux FluxOR fluorescence; stronger effect = higher value. AID 2648, 2010. B-score at 10 µM. 310,000 compounds, 0.35% hits;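 active means fluorescence ratio B-score, a plate-corrected score, at least three library SD, with initial intensity B-score within 5 SD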
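assay system = KCNQ1-transfected CHO-K1 cells | medium = assay buffer with matched DMSO | probe or stimulus = depolarizing K+/Tl+ stimulus, K2SO4 and Tl2SO4 each 12.5 mM in 5x stock | dosing = single dose | incubation = dye 90 min, compound 20 min, room temperature | detection = kinetic FluxOR fluorescence, 10 s baseline plus 110 s post-stimulus | evaluation = ratio B score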
KCNK3 inh = human KCNK3 channel inhibitors, primary screen, CHO cells, FluxOR thallium flux, B-score; Potassium channel subfamily K member 3 (Homo sapiens), O14649; FluxOR fluorescence; stronger effect = lower value; B-score at 10 µM; 340,000 compounds, 0.84% hits; AID 602410, 2012;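 active means B-score under library mean minus 4 SD, starting fluorescence ratio at most library mean plus 5 SD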;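 further: more negative B-score means stronger inhibition of thallium flux through KCNK3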
KCNK9 block = KCNK9 potassium channel inhibitors, primary screen, HEK293 cells, thallium flux; Potassium channel subfamily K member 9 (Homo sapiens), Q9NPC2; FluxOR thallium flux fluorescence; stronger effect = lower value; B-score at 10 µM; 310,000 compounds, 1.2% hits; AID 488922, 2010;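 active means ratio B-score over 3 SD below the library mean, with starting fluorescence within 5 SD of its mean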;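 further: negative B-score means less thallium flux so channel inhibition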
KCNQ1 inh = inhibitors of human KCNQ1 channel, primary screen, cell-based, thallium flux, high-throughput | B-score at 10 µM | CHO-K1 KCNQ1, FluxOR thallium flux fluorescence; stronger effect = higher value | AID 2642, 2010 | 310,000 compounds, 1.3% hits | Potassium voltage-gated channel subfamily KQT member 1 (Homo sapiens), P51787;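 active means compounds whose thallium flux B-score, printed positive for inhibition, exceeds three library SD while starting fluorescence stays within three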;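 further: channel opened by potassium depolarization with thallium stimulus after 20 min compound exposure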
A number is an active result.

What do the screens show for `COc1cccc(OC)c1C(=O)NC(=S)N1CCN(c2ccc(C(F)(F)F)cc2[N+](=O)[O-])CC1`?
Kir21 block: inactive; hERG protect: 11; KCNQ1 pot: inactive; KCNK3 inh: inactive; KCNK9 block: inactive; KCNQ1 inh: inactive

How did CC(=O)C(Cc1ccccc1)NC(=O)CN(C)Cc1ccccc1Cl (configuration not stated) do in these assays?
Kir21 block: -4.9; hERG protect: inactive; KCNQ1 pot: inactive; KCNK3 inh: inactive; KCNK9 block: inactive; KCNQ1 inh: inactive

What do the screens show for `c1ccc(CCCCc2ccccn2)cc1`?
KCNK3 inh: inactive

How did Cc1ccc(C(=O)CSc2nc(N)cc(=O)[nH]2)cc1 do in these assays?
Kir21 block: inactive; hERG protect: inactive; KCNQ1 pot: inactive; KCNK3 inh: inactive; KCNK9 block: inactive; KCNQ1 inh: inactive

What do the screens show for `COc1ccc(OC)c(S(=O)(=O)N2CCN(C(=O)CCc3ccccc3)CC2)c1`?
Kir21 block: inactive; hERG protect: inactive; KCNQ1 pot: inactive; KCNK3 inh: inactive; KCNK9 block: inactive; KCNQ1 inh: inactive

What do the screens show for `CN(CC(=O)Nc1c(Cl)cccc1Cl)C(=O)Cc1ccc2c(c1)CCC2`?
Kir21 block: inactive; hERG protect: inactive; KCNQ1 pot: inactive; KCNK3 inh: inactive; KCNK9 block: inactive; KCNQ1 inh: inactive

How did Cc1csc(=O)n1CC(=O)OC(C)C(=O)Nc1ccc(N(C)C)cc1 (configuration not stated) do in these assays?
KCNK3 inh: inactive

What do the screens show for `C=CCc1cc(Cl)ccc1OCCCNC(C)C`?
Kir21 block: inactive; hERG protect: inactive; KCNQ1 pot: inactive; KCNK3 inh: inactive; KCNK9 block: inactive; KCNQ1 inh: inactive

How did Cc1nc(N2CCC(C)CC2)c2c(C)c(C(=O)Nc3ccc(C(F)(F)F)cc3)sc2n1 do in these assays?
Kir21 block: inactive; hERG protect: inactive; KCNQ1 pot: inactive; KCNK3 inh: inactive; KCNK9 block: inactive; KCNQ1 inh: 10

How did Cc1ccc2cc(C)c3nnc(SCC(=O)c4cccs4)n3c2c1C do in these assays?
Kir21 block: -5.1; hERG protect: inactive; KCNQ1 pot: inactive; KCNK3 inh: inactive; KCNK9 block: inactive; KCNQ1 inh: inactive

How did CC(=O)Oc1c(S(=O)(=O)c2ccccc2)c(C)nn1C(C)(C)C do in these assays?
Kir21 block: inactive; hERG protect: inactive; KCNQ1 pot: inactive; KCNK3 inh: inactive; KCNK9 block: inactive; KCNQ1 inh: inactive

Results for CC1=CC(C)(C)N2C(=O)C3(C(C#N)=C(N)Oc4cc(O)ccc43)c3cccc1c32 (configuration not stated) ?
Kir21 block: inactive; hERG protect: inactive; KCNQ1 pot: inactive; KCNK3 inh: inactive; KCNK9 block: inactive; KCNQ1 inh: 6

What do the screens show for `COc1ccccc1C(C)NC(=O)c1ccc(S(=O)(=O)NCc2ccco2)cc1` (configuration not stated)?
KCNK3 inh: inactive

What do the screens show for `COc1ccc(OC)c(NC(=O)c2ccc3c(c2)OCO3)c1`?
Kir21 block: inactive; hERG protect: inactive; KCNQ1 pot: inactive; KCNK3 inh: inactive; KCNK9 block: inactive; KCNQ1 inh: inactive

How did Cc1ccc(C(NC(=O)NC(C)c2ccccc2)C(Cl)(Cl)Cl)cc1F (configuration not stated) do in these assays?
Kir21 block: inactive; hERG protect: inactive; KCNQ1 pot: inactive; KCNK3 inh: inactive; KCNK9 block: inactive; KCNQ1 inh: 7

How did C=C(C)CC(NCc1ccco1)c1ccc(OC)cc1 (configuration not stated) do in these assays?
Kir21 block: -5.36; hERG protect: inactive; KCNQ1 pot: inactive; KCNK3 inh: inactive; KCNK9 block: inactive; KCNQ1 inh: inactive

What do the screens show for `S=c1[nH]cnc2scc(-c3ccc(Cl)cc3)c12`?
Kir21 block: inactive; hERG protect: 23; KCNQ1 pot: 19; KCNK3 inh: inactive; KCNK9 block: inactive; KCNQ1 inh: inactive

How did CCOC(=O)c1c(NS(C)(=O)=O)sc2c1CCC(C)C2 (configuration not stated) do in these assays?
Kir21 block: inactive; hERG protect: inactive; KCNQ1 pot: 8; KCNK3 inh: inactive; KCNK9 block: inactive; KCNQ1 inh: inactive

What do the screens show for `Cc1ccc(C(=O)NC(=S)N(C)C2CCCCC2)cc1`?
Kir21 block: inactive; hERG protect: 14.7; KCNQ1 pot: 17; KCNK3 inh: inactive; KCNK9 block: inactive; KCNQ1 inh: inactive

What do the screens show for `COc1ccc(NC(=O)C(=O)NNC(=O)c2cccs2)c(OC)c1`?
Kir21 block: inactive; hERG protect: 12.1; KCNQ1 pot: 22; KCNK3 inh: inactive; KCNK9 block: inactive; KCNQ1 inh: inactive

How did CN(C)c1cccc(C(=O)N2CCCC(C(=O)c3cc(F)ccc3F)C2)c1 (configuration not stated) do in these assays?
Kir21 block: inactive; hERG protect: inactive; KCNQ1 pot: 38; KCNK3 inh: inactive; KCNK9 block: inactive; KCNQ1 inh: inactive

Results for Cc1cccc(N(C)S(=O)(=O)c2cccc3nsnc23)c1 ?
Kir21 block: -4.3; hERG protect: inactive; KCNQ1 pot: inactive; KCNK3 inh: inactive; KCNK9 block: inactive; KCNQ1 inh: inactive

What do the screens show for `Cc1ccc(C(=O)O)cc1N1C(=O)c2cccc3c([N+](=O)[O-])ccc(c23)C1=O`?
Kir21 block: inactive; hERG protect: inactive; KCNQ1 pot: inactive; KCNK3 inh: inactive; KCNK9 block: inactive; KCNQ1 inh: inactive

How did O=C(NC(=S)Nc1ccccc1F)c1ccc(Br)o1 do in these assays?
Kir21 block: inactive; hERG protect: 31.6; KCNQ1 pot: 77; KCNK3 inh: inactive; KCNK9 block: inactive; KCNQ1 inh: inactive

What do the screens show for `CC(NC(=O)CN1C(=O)NC2(CCCCCC2)C1=O)c1ccccc1` (configuration not stated)?
KCNK3 inh: inactive

What do the screens show for `CCCCn1nc2cc(C(=O)NCc3ccc(OC)cc3)ccc2c1OCC`?
Kir21 block: -5.1; hERG protect: inactive; KCNQ1 pot: inactive; KCNK3 inh: inactive; KCNK9 block: inactive; KCNQ1 inh: inactive

What do the screens show for `CCc1ccc(OCc2ccc(C(=O)O)o2)cc1`?
Kir21 block: inactive; hERG protect: 5.2; KCNQ1 pot: inactive; KCNK3 inh: inactive; KCNK9 block: inactive; KCNQ1 inh: inactive

What do the screens show for `COc1ccc(C=O)cc1CSc1nnc(COc2cccc3cccnc23)o1`?
Kir21 block: -4.9; hERG protect: inactive; KCNQ1 pot: inactive; KCNK3 inh: inactive; KCNK9 block: inactive; KCNQ1 inh: inactive

How did Cc1nn(-c2ccccc2)c(Cl)c1CN(C(=O)CCl)c1ccc(Cl)cc1 do in these assays?
Kir21 block: inactive; hERG protect: inactive; KCNQ1 pot: inactive; KCNK3 inh: inactive; KCNK9 block: inactive; KCNQ1 inh: inactive

What do the screens show for `CCC(c1nnnn1CCc1ccccc1)N(Cc1ccco1)Cc1cc2c(C)ccc(C)c2[nH]c1=O` (configuration not stated)?
Kir21 block: inactive; hERG protect: inactive; KCNQ1 pot: inactive; KCNK3 inh: inactive; KCNK9 block: -7.32; KCNQ1 inh: inactive
